Measured values published in ChEMBL document CHEMBL2150901, “Synthesis and biological activity of tricyclic cycloalkylimidazo-, pyrimido- and diazepinopurinediones” (Eur J Med Chem, 2011).
Activity calls are given as the source filed them. No cut-off for these calls is given here.

Experiments:
Adenosine receptor A1 [1] = biological target: T1, Adenosine receptor A1 (Homo sapiens, UniProt P30542); assay: Displacement of [3H]CCPA from human recombinant adenosine A1 receptor expressed in CHO cells; format: cell-based
T1 sequence (P30542 whole entry): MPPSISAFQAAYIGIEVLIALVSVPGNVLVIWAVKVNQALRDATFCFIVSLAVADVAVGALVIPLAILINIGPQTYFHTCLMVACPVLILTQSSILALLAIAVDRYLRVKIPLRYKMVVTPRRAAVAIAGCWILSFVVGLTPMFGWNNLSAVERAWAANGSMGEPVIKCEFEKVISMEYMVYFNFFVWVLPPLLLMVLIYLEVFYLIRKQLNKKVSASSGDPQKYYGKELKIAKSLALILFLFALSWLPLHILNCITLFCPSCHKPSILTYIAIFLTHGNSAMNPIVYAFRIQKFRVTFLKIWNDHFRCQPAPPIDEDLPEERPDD

Mus musculus [2] = assay: Anticonvulsant activity in F1 albino mouse assessed as protection against subcutaneous pentylenetetrazole-induced seizures at 300 mg/kg, ip after 0.5 hrs; format: functional, organism-based; set-up: dose 300 mg/kg
In short: (§1)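 Male albino F-1 mice (18–25 g), groups of 1–5 (rotorod 2–8). Compound given ip as a suspension in 0.5% methylcellulose at 30, 100 and 300 mg/kg. Seizures by maximal electroshock or subcutaneous pentylenetetrazole; neurotoxicity by rotorod. Read at 0.5 and 4 h, with some at 0.25, 1 and 2 h. Value is the minimum active dose, with protected (or toxic)/tested animals.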

Mus musculus [3] = assay: Neurotoxicity in F1 albino mouse assessed as minimal motor impairment at 300 mg/kg, ip after 0.5 hrs by rotorod test; format: toxicity, organism-based; set-up: dose 300 mg/kg, route intraperitoneal; details: in vivo; in short: as §1
Mus musculus [4] = assay: Anticonvulsant activity in F1 albino mouse assessed as protection against maximal electroshock-induced seizures at 300 mg/kg, ip after 4 hrs; format: functional, organism-based; set-up: dose 300 mg/kg; in short: as §1
Adenosine receptor A1 [5] = biological target: T2, Adenosine receptor A1 (Rattus norvegicus, UniProt P25099); assay: Displacement of [3H]CCPA from adenosine A1 receptor in rat brain cortical membrane; format: cell membranes
T2 sequence (P25099 whole entry): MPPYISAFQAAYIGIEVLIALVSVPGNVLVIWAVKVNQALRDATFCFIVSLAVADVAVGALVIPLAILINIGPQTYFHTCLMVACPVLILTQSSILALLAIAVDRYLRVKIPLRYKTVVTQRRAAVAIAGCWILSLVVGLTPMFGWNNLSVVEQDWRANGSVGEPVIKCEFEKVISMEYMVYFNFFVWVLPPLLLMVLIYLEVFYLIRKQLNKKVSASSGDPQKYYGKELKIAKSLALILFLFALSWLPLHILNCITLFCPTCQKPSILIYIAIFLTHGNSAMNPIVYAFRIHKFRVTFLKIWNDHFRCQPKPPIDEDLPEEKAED

Adenosine receptor A3 = biological target: T3, Adenosine receptor A3 (Homo sapiens, UniProt P0DMS8); assay: Displacement of [3H]PSB-11 from human recombinant adenosine A3 receptor expressed in CHO cells; format: cell-based
T3 sequence (P0DMS8 whole entry): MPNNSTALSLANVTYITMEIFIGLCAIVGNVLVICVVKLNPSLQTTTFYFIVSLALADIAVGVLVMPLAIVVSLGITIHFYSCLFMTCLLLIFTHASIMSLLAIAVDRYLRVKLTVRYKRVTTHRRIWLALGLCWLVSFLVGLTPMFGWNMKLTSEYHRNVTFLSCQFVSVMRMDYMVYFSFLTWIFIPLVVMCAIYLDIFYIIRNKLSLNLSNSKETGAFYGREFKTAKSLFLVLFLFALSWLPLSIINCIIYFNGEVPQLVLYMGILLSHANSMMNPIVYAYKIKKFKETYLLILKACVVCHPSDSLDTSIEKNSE

Mus musculus [6] = assay: Neurotoxicity in F1 albino mouse assessed as minimal motor impairment at 300 mg/kg, ip after 4 hrs by rotorod test; format: toxicity, organism-based; set-up: dose 300 mg/kg, route intraperitoneal; details: in vivo; in short: as §1
Mus musculus [7] = assay: Anticonvulsant activity in F1 albino mouse assessed as protection against maximal electroshock-induced seizures at 300 mg/kg, ip after 0.5 hrs; format: functional, organism-based; set-up: dose 300 mg/kg; in short: as §1
Adenosine receptor A2b = biological target: T4, Adenosine receptor A2b (Homo sapiens, UniProt P29275); assay: Displacement of [3H]PSB-603 from human recombinant adenosine A2B receptor expressed in CHO cells; format: cell-based
T4 sequence (P29275 whole entry): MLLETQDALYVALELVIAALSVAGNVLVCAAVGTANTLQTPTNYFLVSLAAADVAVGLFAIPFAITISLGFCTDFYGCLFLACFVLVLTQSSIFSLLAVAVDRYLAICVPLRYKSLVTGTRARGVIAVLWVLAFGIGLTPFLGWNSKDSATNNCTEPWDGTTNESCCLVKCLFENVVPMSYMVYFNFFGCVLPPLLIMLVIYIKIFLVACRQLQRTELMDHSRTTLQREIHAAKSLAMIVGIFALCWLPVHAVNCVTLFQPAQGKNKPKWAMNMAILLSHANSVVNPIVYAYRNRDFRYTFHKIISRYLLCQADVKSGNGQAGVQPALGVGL
In short: (§2)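 CHO cell membranes expressing the human receptor. Radioligands: A1 [3H]CCPA; A2B [3H]ZM241385 or [3H]PSB-603; A3 [3H]PSB-11. […] Potent compounds run at 6–7 concentrations spanning 3 orders of magnitude; Ki ± SEM.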

Mus musculus [8] = assay: Anticonvulsant activity in F1 albino mouse assessed as protection against subcutaneous pentylenetetrazole-induced seizures at 300 mg/kg, ip after 0.25 hrs; format: functional, organism-based; set-up: dose 300 mg/kg; in short: as §1
[9] = biological target: T5, Adenosine receptor A3 (Homo sapiens) (UniProt P0DMS8); assay: Displacement of [3H]PSB-11 from human recombinant adenosine A3 receptor expressed in CHO cells at 10 uM; format: cell-based; in short: as §2
T5 sequence (whole entry): T3 sequence (P0DMS8 whole entry)

Mus musculus [10] = assay: Anticonvulsant activity in F1 albino mouse assessed as protection against subcutaneous pentylenetetrazole-induced seizures at 300 mg/kg, ip after 4 hrs; format: functional, organism-based; set-up: dose 300 mg/kg; in short: as §1
[11] = biological target: T6, Adenosine receptor A1 (Homo sapiens) (UniProt P30542); assay: Displacement of [3H]CCPA from human recombinant adenosine A1 receptor expressed in CHO cells at 10 uM; format: cell-based; in short: as §2
T6 sequence (whole entry): T1 sequence (P30542 whole entry)

[12] = biological target: T7, Adenosine receptor A1 (Rattus norvegicus) (UniProt P25099); assay: Displacement of [3H]CCPA from adenosine A1 receptor in rat brain cortical membrane at 25 uM; format: cell membranes
T7 sequence (whole entry): T2 sequence (P25099 whole entry)

Mus musculus [13] = assay: Anticonvulsant activity in F1 albino mouse assessed as protection against maximal electroshock-induced seizures at 300 mg/kg, ip after 0.25 hrs; format: functional, organism-based; set-up: dose 300 mg/kg; in short: as §1
[14] = biological target: T8, Adenosine receptor A2b (Homo sapiens) (UniProt P29275); assay: Displacement of [3H]PSB-603 from human recombinant adenosine A2B receptor expressed in CHO cells at 10 uM; format: cell-based; in short: as §2
T8 sequence (whole entry): T4 sequence (P29275 whole entry)

Mus musculus [15] = assay: Neurotoxicity in F1 albino mouse assessed as minimal motor impairment at 300 mg/kg, ip after 0.25 hrs by rotorod test; format: toxicity, organism-based; set-up: dose 300 mg/kg, route intraperitoneal; details: in vivo; in short: as §1
Mus musculus [16] = assay: Anticonvulsant activity in F1 albino mouse assessed as protection against subcutaneous pentylenetetrazole-induced seizures at 300 mg/kg, ip after 1 hr; format: functional, organism-based; set-up: dose 300 mg/kg; in short: as §1
Mus musculus [17] = assay: Anticonvulsant activity in F1 albino mouse assessed as protection against maximal electroshock-induced seizures at 300 mg/kg, ip after 1 hr; format: functional, organism-based; set-up: dose 300 mg/kg; in short: as §1
Adenosine receptor A2a [18] = biological target: Adenosine receptor A2a (Homo sapiens, UniProt P29274); assay: Displacement of [3H]MSX-2 from human recombinant adenosine A2A receptor expressed in CHO cells; format: cell-based
Adenosine receptor A2a (Homo sapiens, UniProt P29274), sequence (P29274 whole entry): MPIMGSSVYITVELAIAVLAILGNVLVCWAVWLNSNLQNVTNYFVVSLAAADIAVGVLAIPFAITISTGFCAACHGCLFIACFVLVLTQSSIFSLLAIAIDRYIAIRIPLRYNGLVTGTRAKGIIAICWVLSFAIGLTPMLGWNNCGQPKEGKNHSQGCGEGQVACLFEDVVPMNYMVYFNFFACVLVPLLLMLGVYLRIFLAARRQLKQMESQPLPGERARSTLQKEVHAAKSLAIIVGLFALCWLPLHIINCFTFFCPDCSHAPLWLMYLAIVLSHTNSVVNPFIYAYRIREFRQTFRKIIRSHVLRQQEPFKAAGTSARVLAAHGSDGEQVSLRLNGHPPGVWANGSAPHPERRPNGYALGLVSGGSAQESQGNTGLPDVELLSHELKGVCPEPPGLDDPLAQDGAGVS

Mus musculus [19] = assay: Neurotoxicity in F1 albino mouse assessed as minimal motor impairment at 300 mg/kg, ip after 1 hr by rotorod test; format: toxicity, organism-based; set-up: dose 300 mg/kg, route intraperitoneal; details: in vivo; in short: as §1
Adenosine receptor A2a [20] = biological target: Adenosine receptor A2a (Rattus norvegicus, UniProt P30543); assay: Displacement of [3H]MSX-2 from adenosine A2A receptor in rat brain striatal membrane; format: cell membranes
Adenosine receptor A2a (Rattus norvegicus, UniProt P30543), sequence (P30543 whole entry): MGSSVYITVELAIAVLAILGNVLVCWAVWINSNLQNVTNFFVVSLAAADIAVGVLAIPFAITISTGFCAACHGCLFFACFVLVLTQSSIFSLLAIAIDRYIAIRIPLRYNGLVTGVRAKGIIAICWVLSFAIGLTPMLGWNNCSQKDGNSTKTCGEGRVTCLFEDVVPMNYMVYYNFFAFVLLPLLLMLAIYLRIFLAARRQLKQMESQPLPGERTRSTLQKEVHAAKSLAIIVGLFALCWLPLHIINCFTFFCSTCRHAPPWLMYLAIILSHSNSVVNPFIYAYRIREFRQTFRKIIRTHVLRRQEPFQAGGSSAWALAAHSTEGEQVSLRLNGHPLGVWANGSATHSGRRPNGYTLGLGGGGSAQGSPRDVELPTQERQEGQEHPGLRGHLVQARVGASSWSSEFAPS

Rattus norvegicus = species on record: Rattus norvegicus; assay: Selectivity ratio of Ki for adenosine A1 receptor in rat brain cortical membrane to Ki for adenosine A2A receptor in rat brain striatal membrane; format: cell membranes
In short: (§3)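 Ki ratios from radioligand competition binding. Rat A1 used brain cortical membranes and rat A2A used brain striatal membranes. Human A1 and A2A used membranes of CHO cells expressing the receptors. A1 radioligand [³H]CCPA; A2A radioligand [³H]MSX-2. Potent compounds were tested at 6–7 concentrations spanning 3 orders of magnitude.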

CHO = assay: Selectivity ratio of Ki for human recombinant adenosine A2A receptor expressed in CHO cells to Ki for adenosine A2A receptor in rat brain striatal membrane; format: cell-based; in short: as §3
Mus musculus [21] = assay: Neurotoxicity in F1 albino mouse assessed as minimal motor impairment at 100 mg/kg, ip after 0.5 hrs by rotorod test; format: toxicity, organism-based; set-up: dose 100 mg/kg, route intraperitoneal; details: in vivo; in short: as §1

Row | Ki (Adenosine receptor A1 [1]) [µM] | Ki (Adenosine receptor A1 [5]) [µM] | Ki (Adenosine receptor A3) [µM] | Ki (Adenosine receptor A2b) [µM] | inhibition [9] [%] | inhibition [12] [%] | Ki (Adenosine receptor A2a [20]) [µM] | Ratio Ki (Rattus norvegicus) | SMILES | Activity (Mus musculus [2]) | Activity (Mus musculus [3]) | Activity (Mus musculus [4]) | Activity (Mus musculus [6]) | Activity (Mus musculus [7]) | Activity (Mus musculus [8]) | Activity (Mus musculus [10]) | Activity (Mus musculus [13]) | Activity (Mus musculus [15]) | Activity (Mus musculus [16]) | Activity (Mus musculus [17]) | Activity (Mus musculus [19]) | also measured
1 | > 10 | > 10 | > 10 | > 10 | 6 | 4 | 2.67 | 4 | Cn1c(=O)c2c(nc3n2CCCN3C2CCCCCC2)n(C)c1=O | inactive | Non-toxic | inactive | Non-toxic | inactive | inactive | inactive | inactive | Non-toxic | inactive | inactive | Non-toxic | inhibition [11]: 41%; inhibition [14]: 0%; Ki (Adenosine receptor A2a [18]): 1.16 µM
2 | 10.3 | ≥ 10 | > 10 | > 10 | 5 | 39 | 1.93 | > 5 | Cn1c(=O)c2c(nc3n2CCCN3C2CCC2)n(C)c1=O | inactive | Non-toxic | inactive | Non-toxic | inactive | inactive | inactive | inactive | Non-toxic | inactive | inactive | Non-toxic | inhibition [14]: 21%; Ki (Adenosine receptor A2a [18]): 0.847 µM
3 | > 10 | ≥ 25 | > 10 | > 10 | 12 | 39 | 0.81 | > 31 | Cn1c(=O)c2c(nc3n2CCCN3C2CCCCC2)n(C)c1=O | Active | Non-toxic | inactive | Non-toxic | inactive | inactive | inactive | inactive | Non-toxic | inactive | inactive | Non-toxic | Ratio Ki (CHO): 2; inhibition [11]: 37%; inhibition [14]: 0%; Ki (Adenosine receptor A2a [18]): 1.61 µM
4 | > 10 | > 10 | > 10 | > 10 | 27 | 5 | 6.2 | > 2 | CC(=O)O[C@H]1CC[C@H](N2CCCn3c2nc2c3c(=O)n(C)c(=O)n2C)CC1 | inactive | Non-toxic | inactive | Non-toxic | inactive | inactive | inactive | inactive | Non-toxic | inactive | inactive | Non-toxic | Ratio Ki (CHO): 3; inhibition [11]: 5%; inhibition [14]: 0%; Ki (Adenosine receptor A2a [18]): 21.9 µM
5 |  | > 25 |  |  |  | 27 | 3.46 | > 7 | CC1CCCCC1N1CCCCn2c1nc1c2c(=O)n(C)c(=O)n1C (mixture of isomers) | Active | Non-toxic | inactive | Non-toxic | inactive | inactive | inactive | inactive | Non-toxic | inactive | inactive | Non-toxic | 
6 |  | ≥ 25 |  |  |  | 44 | 3.81 | 7 | Cn1c(=O)c2c(nc3n2CCCCN3C2CCC(O)CC2)n(C)c1=O (mixture of isomers) | Active |  | inactive | Non-toxic | inactive | inactive | inactive | inactive | Non-toxic | inactive | inactive | Non-toxic | Activity (Mus musculus [21]): Non-toxic
7 |  | ≥ 25 |  |  |  | 41 | 2 | > 13 | Cn1c(=O)c2c(nc3n2CCN3CC2CCCCC2)n(C)c1=O | inactive | Non-toxic | inactive | Non-toxic | inactive | inactive | inactive | inactive | Non-toxic | inactive | inactive | Non-toxic | 
8 |  | 25 |  |  |  | 50 | 3.1 | 8 | Cn1c(=O)c2c(nc3n2CCN3C2CCCC2)n(C)c1=O | Active | Toxic | inactive | Non-toxic | inactive | inactive | inactive | inactive | Non-toxic | inactive | inactive | Non-toxic | 
